The text below walks through data of ChEMBL document CHEMBL2176966, “Discovery of 6,7-dihydro-5H-pyrrolo[2,3-a]pyrimidines as orally available G protein-coupled receptor 119 agonists” (J Med Chem, 2012).

Active and inactive are the calls of the source. The rule behind the calls is not given here.

Data set [1] in a line: Clearance in mouse at 30 mg/kg. Format: ADME, organism-based. Also noted: dose 30 mg/kg. The conditions noted are these: in vivo.
For data set [2], the system named is Mus musculus. Description: Increase in glucagon level in GPR119 transgenic wild type mouse at 30 mg/kg, po after 60 mins relative to control. Format: functional. Put shortly: (§1)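 Wild-type and GPR119 knockout mice, fasted overnight, were dosed by oral gavage (30 mg/kg, 10 mL/kg, 0.5% HPMC/0.1% Tween80 vehicle). Plasma was obtained from cardiac blood at 60 min in chilled K2-EDTA containing DPP-4 inhibitor and aprotinin, then stored at −80 °C. Hormone levels were compared with vehicle; n = 8–10.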

The next data set deals with T1, MAO-B (Homo sapiens, UniProt P27338).
T1 sequence (P27338 whole entry): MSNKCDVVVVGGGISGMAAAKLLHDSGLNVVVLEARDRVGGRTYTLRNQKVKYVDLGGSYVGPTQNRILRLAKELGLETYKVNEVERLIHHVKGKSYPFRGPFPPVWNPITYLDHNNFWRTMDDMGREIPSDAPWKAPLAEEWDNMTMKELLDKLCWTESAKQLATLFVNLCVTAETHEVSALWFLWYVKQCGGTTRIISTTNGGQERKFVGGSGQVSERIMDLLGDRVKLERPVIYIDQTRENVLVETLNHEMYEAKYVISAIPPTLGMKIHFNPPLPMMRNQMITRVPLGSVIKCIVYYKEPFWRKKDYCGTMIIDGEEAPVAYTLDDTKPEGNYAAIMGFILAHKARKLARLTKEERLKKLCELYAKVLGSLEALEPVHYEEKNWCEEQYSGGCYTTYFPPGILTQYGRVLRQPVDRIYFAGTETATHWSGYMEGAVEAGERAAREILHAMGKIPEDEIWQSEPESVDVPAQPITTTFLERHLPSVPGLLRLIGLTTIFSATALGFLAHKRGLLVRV
As to the kind of experiment: Inhibition of MAO-B at 10 uM. The method in brief: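 Compound was tested at 10 μM in a panel of 68 receptors, ion channels and enzymes. Percent inhibition or stimulation was recorded.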

Data set [3] is described as follows: Clearance in rat at 30 mg/kg. It counts as ADME, organism-based. Also on record: dose 30 mg/kg. The note with it: in vivo.
Data set [4] is described as follows: Ratio of drug level brain to plasma in rat at 30 mg/kg. It counts as ADME, organism-based. Also noted: dose 30 mg/kg. The note with it: read-out: BPR.
Data set [5] can be described thus: Induction of GLP1 secretion in mouse GLUTag cells after 2 hrs. Format: functional, cell-based. The method in brief:
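GLUTag cells were grown to 80% confluence on Matrigel-coated plates in DMEM with 2 mM L-glutamine and 10% FBS. They were preincubated 30 min in Krebs-Ringer buffer (10 mM D-glucose, 0.1% BSA, DPP-IV inhibitor). Compound was then added at varying concentrations in the same buffer for 2 h at 37 °C, 5% CO2. Cleared supernatant was assayed for amidated (active) GLP-1 by sandwich electrochemiluminescence immunoassay.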

The test system of data set [6] is Mus musculus. Description: Increase in GLP-1 level in GPR119 knockout mouse at 30 mg/kg, po after 60 mins by electrochemiluminescence assay. Format: functional, organism-based. Also noted: dose 30 mg/kg. The method in brief: (§2)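 Wild-type and GPR119 knockout mice, fasted overnight, received vehicle (0.5% HPMC/0.1% Tween80) or 30 mg/kg by oral gavage at 10 mL/kg. At 60 min, blood was taken by cardiac puncture under isoflurane into chilled K2-EDTA tubes with DPP-4 inhibitor and aprotinin (250 KIU/mL). Plasma was spun at 4 °C and stored at −80 °C. Total GLP-1 was measured by electrochemiluminescence immunoassay; n = 10.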

Data set [7] deals with Rattus norvegicus. As to the kind of experiment: Increase of C-peptide level in Wistar rat at 10 mg/kg, po after 10 to 90 mins. It counts as functional, organism-based. Also on record: dose 10 mg/kg. Put shortly:
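Male Wistar rats (300–350 g) with jugular and femoral vein catheters, one week post-surgery, fasted overnight. Randomized to vehicle (n = 19) or oral compound (n = 8). About 90 min after gavage, a hyperglycemic clamp was started: a glucose bolus into the femoral vein, then variable-rate infusion holding glucose at 190–210 mg/dL. Serum C-peptide was measured by RIA, first phase 0–5 min and second phase 10–90 min.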

The test system of data set [8] is Mus musculus. As to the kind of experiment: Increase in GLP-1 level in GPR119 transgenic wild type mouse at 30 mg/kg, po after 60 mins by electrochemiluminescence assay relative to control. Format: functional. Put shortly: as §2
Data set [9] is described as follows: Half life in rat at 30 mg/kg. It counts as ADME, organism-based. Also on record: dose 30 mg/kg. The conditions noted are these: in vivo.
The species named for data set [10] is Rattus norvegicus. Description: Potentiation of 3 mM of glucose-induced insulin secretion in rat islet at 0.3 uM.
Data set [11] has as its system Mus musculus. As to the kind of experiment: Increase in GIP level in GPR119 knockout mouse at 30 mg/kg, po after 60 mins by ELISA relative to control. Also noted: dose 30 mg/kg. Format: functional, organism-based. Put shortly: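 Overnight-fasted wild-type or GPR119 knockout mice were given vehicle (0.5% HPMC/0.1% Tween80) or 30 mg/kg orally at 10 mL/kg. Cardiac blood was drawn 60 min post-dose under isoflurane into chilled K2-EDTA with DPP-4 inhibitor and aprotinin (250 KIU/mL). Plasma was prepared at 4 °C and held at −80 °C. Total GIP was measured by ELISA; n = 10.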

Data set [12] is described as follows: Half life in mouse at 30 mg/kg. It counts as ADME, organism-based. Also noted: dose 30 mg/kg. The note with it: in vivo.
The test system of data set [13] is Rattus norvegicus. Description: Antihyperglycemic activity in Sprague-Dawley rat assessed as reduction of acetaminophen AUC (0 to 2 hrs) at 10 mg/kg, po relative to control. Format: functional. Also noted: scale not given: the % may be the effect or the level left. The method in brief: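 Male Sprague-Dawley rats, fasted overnight, dosed orally at 10 mL/kg in 0.5% HPMC/0.1% Tween80 (vehicle or compound) at −120 min. Pramlintide (15 μg) was given to a positive-control cohort at −15 min. Baseline plasma was taken at time 0, then acetaminophen (65 mg) by gavage. The plasma acetaminophen concentration–time profile was followed for 3 h; AUC 0–2 h was compared with vehicle.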

For data set [14], the system named is Mus musculus. As to the kind of experiment: Increase in glucagon level in GPR119 knockout mouse at 30 mg/kg, po after 60 mins. Format: functional, organism-based. Also noted: dose 30 mg/kg. Put shortly: as §1
The test system of data set [15] is Mus musculus. As to the kind of experiment: Toxicity in C57BL/6 mouse assessed as effect on food intake at 10 mg/kg, po measured up to 24 hrs. Format: organism-based. Also noted: dose 10 mg/kg, route oral. The note with it: in vivo. The method in brief: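 Individually housed male C57BL/6 mice were fasted overnight and given 10 mg/kg. Normal-chow hoppers were weighed and returned. Hopper weights were recorded at 1, 2, 4, 6 and 24 h post-dose and compared with vehicle-treated mice.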

The next data set addresses Cytochrome P450 2C9 (Homo sapiens, UniProt P11712). Description: Inhibition of CYP2C9. It counts as ADME.
Data set [16] can be described thus: Oral bioavailability in rat at 30 mg/kg. It counts as ADME, organism-based. The note with it: in vivo.
Data set [17] concerns Rattus norvegicus. As to the kind of experiment: Antihyperglycemic activity in Wistar rat assessed as glucose excursion curve at 10 mg/kg, po by glucose tolerance test. Format: functional.
Data set [18] is described as follows: Cmax in rat at 30 mg/kg. It counts as ADME, organism-based. Also on record: dose 30 mg/kg. The note with it: in vivo.
For a further data set, the system named is PCC. Description: Induction of GLP1 secretion in C57BL/6 mouse PCC cells at 0.1 to 1 uM after 24 hrs. Format: functional, cell-based. Put shortly: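 Primary colonic crypts were isolated from mouse colon by three 15 min, 37 °C digests with collagenase II, dispase I, DNase I and hyaluronidase, then pooled and washed. Crypts were seeded on Matrigel-coated plates in high-glucose DMEM with 10% FBS and allowed to attach for 24 h. GLP-1 secretion was then assayed as for GLUTag cells (2 h KRB exposure, electrochemiluminescent active GLP-1 immunoassay).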

Data set [19] relates to Mus musculus. As to the kind of experiment: Increase in PYY level in GPR119 transgenic wild type mouse at 30 mg/kg, po after 60 mins relative to control. Format: functional. Put shortly: as §1
A short description of data set [20]: Volume of distribution at steady state in mouse at 30 mg/kg. Format: ADME, organism-based. The conditions noted are these: in vivo, read-out: Vdss. Also noted: dose 30 mg/kg.

Chain of Cytochrome P450 2C9 (P11712 whole entry): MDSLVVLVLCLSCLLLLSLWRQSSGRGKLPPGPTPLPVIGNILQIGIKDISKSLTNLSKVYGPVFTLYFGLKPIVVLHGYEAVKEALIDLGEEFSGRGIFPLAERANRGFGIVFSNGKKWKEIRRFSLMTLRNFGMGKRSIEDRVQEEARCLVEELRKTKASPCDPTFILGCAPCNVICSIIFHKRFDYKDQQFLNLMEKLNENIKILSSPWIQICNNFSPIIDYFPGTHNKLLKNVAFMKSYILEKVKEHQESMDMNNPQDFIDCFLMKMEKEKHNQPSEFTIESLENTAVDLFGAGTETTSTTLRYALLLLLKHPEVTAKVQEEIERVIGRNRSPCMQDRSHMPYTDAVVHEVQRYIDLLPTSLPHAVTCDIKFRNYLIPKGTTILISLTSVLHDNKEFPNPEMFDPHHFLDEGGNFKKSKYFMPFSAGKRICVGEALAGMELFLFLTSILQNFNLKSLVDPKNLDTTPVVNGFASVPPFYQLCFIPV

Take `CC(C)OC(=O)N1CCC(Oc2ncnc3c2CCN3c2ccc(S(C)(=O)=O)cc2F)CC1`: the values for the clearance in [1] and in [3] were 7.2 mL/min/kg and 8.4 mL/min/kg, respectively. The “fold change (FC)” value in the data set on Mus musculus [2] came to 2; in the data set with Mus musculus [8], 4; in the data set on Mus musculus [19], 3. Moreover, the inhibition at 10 µM against MAO-B is 54%. For the same compound, in data set [4], the Kp stood at 0.7. In addition, the response in data set [5] was half-maximal at 20 nM (EC50). The outcome with Mus musculus [6], in the data set listed under Rattus norvegicus [10], in the data set with Mus musculus [11] and with Mus musculus [14] was inactive. Moreover, the result in the data set on Rattus norvegicus [7] and in the data set with PCC was Active. Further, the half-life in data set [9] was 8.7 h; in data set [12], 2.8 h. The figures for the Activity in the data set on Rattus norvegicus [13], in the data set on Mus musculus [15] and in the data set with Rattus norvegicus [17] were 27%, “Non-toxic” and 43%, respectively. Also, on Cytochrome P450 2C9, it took 3000 nM to reach half-maximal inhibition (IC50). This compound also returned a bioavailability in data set [16] of 66%. Further, the concentration in [18] peaked (Cmax) at 9 µM. Moreover, the Vd in [20] was found to be 0.7 L/kg.
